Measured values collected from several papers.
Protocols differ between the studies behind these lines. pIC50: −log10 of the molar value.
Cell line: HCT-116
Effect on: cell growth or viability

COc1ccc(Nc2nc(-n3nc(C)cc3C)nc(-n3nc(C)cc3C)n2)cc1 — pIC50 (MTT; 72 h): 5.44
COc1cccc2c1C(=O)c1c(O)c3c(c(O)c1C2=O)C[C@@](O)(C(=O)CO)C[C@@H]3O[C@H]1C[C@H](N)[C@H](O)[C@H](C)O1 — pIC50 (SRB): 4.24
c1ccc2cc(-c3nnc(NC4CCCCC4)[nH]3)ccc2c1 — pIC50 (48 h): 5.60
COc1cc([C@@H]2c3cc4c(cc3[C@@H](O[C@@H]3O[C@@H]5CO[C@@H](C)O[C@H]5[C@H](O)[C@H]3O)[C@H]3COC(=O)[C@H]23)OCO4)cc(OC)c1O — pIC50 (MTS; 72 h): 4.71
CSc1nc(/N=C/c2cc([N+](=O)[O-])ccc2O)n(-c2ccc(C(=O)O)cc2)n1 — pIC50 (MTT): 4.22
O=C(NC(=S)NCCCNC(=S)NC(=O)c1ccc2ccccc2c1)c1ccc2ccccc2c1 — pIC50 (48 h): 5.91
COCCCOc1ccnc(COc2ccc(NC(=O)Nc3cccc(C(F)(F)F)c3)cc2)c1C — pIC50 (MTT; 72 h): 5.06
COc1cc(Nc2nccc(-c3cnn4nc(OC)ccc34)n2)cc(C(F)(F)F)c1 — pIC50 (ATP luminescence): 6.26
CC[C@H](C)C(=O)O[C@H]1C[C@@H](C)C=C2C=C[C@H](C)[C@H](CC[C@@H]3C[C@@H](O)CC(=O)O3)[C@H]21 — IC50 (SRB; 72 h): 6.79 µg/mL
COCCCOc1ccnc(COc2ccc(NC(=O)Nc3cc(F)cc(F)c3)cc2)c1C — pIC50 (MTT; 72 h): 4.25
CC1=C(O)C(=O)C=C2C1=CC=C1[C@@]2(C)CC[C@@]2(C)[C@@H]3C[C@](C)(C(=O)OCCCCCO)CC[C@]3(C)CC[C@]12C — pIC50 (MTT; 48 h): 6.32
FC(F)(F)c1ccc(C(c2c[nH]c3ccccc23)c2c[nH]c3ccccc23)cc1 — pIC50 (ATP luminescence; 22 h): 5.03
CC1=C(O)C(=O)C=C2C1=CC=C1[C@@]2(C)CC[C@@]2(C)[C@@H]3C[C@](C)(C(=O)OCCCn4ccc5ccccc54)CC[C@]3(C)CC[C@]12C — pIC50 (MTT; 48 h): 5.56
CC(=O)Oc1ccc2c(CSC(C)=O)cc(=O)oc2c1 — pIC50 (MTT; 36 h): < 4.70
COc1ccc(NC(=O)Nc2ccc(OCc3nccc(OC)c3OC)cc2)cc1 — pIC50 (MTT; 72 h): 4.88
CSc1nc(/N=C/c2ccc(O)cc2)n(-c2ccc(C(=O)O)cc2)n1 — pIC50 (MTT): 4.17
COc1c(C)cnc(COc2ccc(NC(=O)Nc3ccc(Cl)cc3)cc2)c1C — pIC50 (MTT; 72 h): 4.71
O=c1[nH]cc(F)c(=O)[nH]1 — pIC50 (WST-1; 48 h): 5.02
CC(C)[C@H](N)c1nc2cc(-c3ccncc3F)sc2c(=O)[nH]1 — pIC50 (MTT): 6.80
CCC[C@H](Nc1nc(-c2ccc(NC(=O)NCC)c(OC)c2)ncc1C)c1cccnc1 — pIC50 (fluorescence; 72 h): 7.32
CC[C@H](C)C(=O)O[C@H]1CCC=C2C=C[C@H](C)[C@H](CC[C@@H]3C[C@@H](O)CC(=O)O3)[C@H]21 — IC50 (SRB; 72 h): 4.57 µg/mL
CC1=C(O)C(=O)C=C2C1=CC=C1[C@@]2(C)CC[C@@]2(C)[C@@H]3C[C@](C)(C(=O)OCCCCCCO)CC[C@]3(C)CC[C@]12C — pIC50 (MTT; 48 h): 6.28
O=C(Nc1nnnn1C1CCCCC1)c1ccc2ccccc2c1 — pIC50 (48 h): 5.51
Cc1c(O)ccc2ccc(=O)oc12 — pIC50 (MTT; 36 h): < 4.70
CSc1nc(N)n(-c2ccc(C(=O)O)cc2)n1 — pIC50 (MTT): 4.21
Cn1c(-c2nnc(NC(=O)c3cc4c([nH]c5ccccc54)c(-c4ccc(F)cc4)n3)s2)cc2ccccc21 — pIC50 (MTT; 72 h): 4.84
O=Cc1ccc(CO)o1 — pIC50 (WST-1; 48 h): 4.08
COc1cccc2c3c(c[n+](C)c12)sc1cccc(F)c13 — pIC50 (MTT; 72 h): 5.17
C=CC(=O)Nc1cccc(Nc2nc(Nc3ccc(OCCOC)cc3)ncc2F)c1 — pIC50: 5.17
Cc1ccc(O)c(/C=N/c2nc(Oc3ccccc3)nn2-c2ccc(C(=O)O)cc2)c1 — pIC50 (MTT): 4.13
COc1c(C)cnc(COc2ccc(NC(=O)Nc3cccc(C(F)(F)F)c3)cc2)c1C — pIC50 (MTT; 72 h): 4.90
CCN(CC)C(=S)NC(=O)c1ccc2ccccc2c1 — pIC50 (48 h): 5.29
CC1=C(O)C(=O)C=C2C1=CC=C1[C@@]2(C)CC[C@@]2(C)[C@@H]3C[C@](C)(C(=O)OCCCOc4ccccc4)CC[C@]3(C)CC[C@]12C — pIC50 (MTT; 48 h): 5.87
O=C(/N=C1\SCC(=O)N1C1CCCCC1)c1ccc2ccccc2c1 — pIC50 (48 h): 5.04
CCn1c(-c2nnc(NC(=O)c3cc4c([nH]c5ccccc54)c(-c4ccc(OC)cc4)n3)s2)cc2ccccc21 — pIC50 (MTT; 72 h): 4.70
COC(=O)c1ccc(-n2nc(SC)nc2N)cc1 — pIC50 (MTT): 4.41
CCn1c(-c2nnc(NC(=O)c3cc4c([nH]c5ccccc54)c(-c4cc(OC)c(OC)c(OC)c4)n3)s2)cc2ccccc21 — pIC50 (MTT; 72 h): 4.73
O=c1cc(CCl)c2c(O)cc(O)cc2o1 — pIC50 (MTT; 36 h): < 4.70
COc1ccc(NC(=O)Nc2ccc(OCc3nccc(OCC(F)(F)F)c3C)cc2)cc1 — pIC50 (MTT; 72 h): 4.72
CSc1nc(/N=C/c2cccc(O)c2)n(-c2ccc(C(=O)O)cc2)n1 — pIC50 (MTT): 4.15
NC(=O)NOCCCCCCCCCCCC[P+](c1ccccc1)(c1ccccc1)c1ccccc1 — pIC50 (imaging): 5.74
COc1c(C)cnc(COc2ccc(NC(=O)Nc3ccc(F)cc3)cc2)c1C — pIC50 (MTT; 72 h): 4.90
Cc1c(C)c2c(O)cc(O)cc2oc1=O — pIC50 (MTT; 36 h): < 4.70
O=C(NC(=S)NC1CCCCC1)c1ccc2ccccc2c1 — pIC50 (48 h): 5.34
COCCCOc1ccnc(COc2ccc(NC(=O)Nc3ccc(F)cc3)cc2)c1C — pIC50 (MTT; 72 h): 5.19
COc1ccc(-c2nc(C(=O)Nc3nnc(-c4cc5ccccc5n4C)s3)cc3c2[nH]c2ccccc23)cc1 — pIC50 (MTT; 72 h): 5.09
CC(=O)SCc1cc(=O)oc2ccc(O)cc12 — pIC50 (MTT; 36 h): < 4.70
